{
  "source": "paper PMC4083586",
  "about": "(Biotechnology journal, 2011)",
  "tested_on": "porcine parvovirus (PPV)",
  "assay": "PPV removal by peptide-resin columns from 7.5% human blood plasma",
  "assay_type": "binding, porcine parvovirus (PPV) NADL-2 strain",
  "conditions": "Figure 3B",
  "in_short": "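Peptides on resin at 0.10 mmol/g dry resin with a four-unit ethylene oxide spacer; 0.5 ml settled resin in PBS per column; acetylated control. About 5 log₁₀ (MTT/ml) PPV was pumped at 0.1 ml/min. Fractions of 0.5 ml (one column volume) were titered by MTT assay on PK-13 cells. Clearance over five column volumes was expressed relative to a reference trimer ligand (100%). Duplicates.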",
  "data": [
    {"substance": "YKLKYY", "values": [
      {"measurement": "PPV clearance of the first five column volumes, ranking among ligands", "result": "highest virus clearance"}
    ]}
  ]
}
